# Out of some 5,600 compounds screened, about 1,200 (21%) were called active. Inconclusive results (about 3%) are left out.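 How the source made its calls: active means mean inhibition above about 95%, with at least 55% of replicates also reaching it (limit read from the data); inconclusive means meets just one of the two conditions; inactive means meets neither condition.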 The list is a sample of the results.
# Experiment: Trypanosoma cruzi growth blockers in host fibroblasts – NIH3T3 host cells, beta-gal parasites, cherry-pick, set 2, confirmation (AID 651740);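 further: plate controls were neutral control median for no effect and positive control median for full effect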
# Conditions: T. cruzi beta-gal in NIH3T3, GalScreen luminescence, 90 h; at 2.09 µM; stronger effect = higher value
# Procedure, shortened: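 Material: beta-gal T. cruzi in mouse NIH/3T3 fibroblasts / Medium: DMEM, 2% FBS, 1% PSG / Also added: T. cruzi trypomastigotes, 5000 per well / Compound: single dose, 100 nL pinned DMSO compound / Timing: ≥90 h co-culture with compound, 60 min detection reagent / Technique: GalScreen lysis and luminescent beta-gal signal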
row,Structure (SMILES),inhibition
1,OC[C@@H]1Nc2ccc(-c3cccc(F)c3)cc2[C@H]2[C@@H]1CCN2Cc1ccncc1,55.6% (inactive)
2,C[C@@H]1CN([C@H](C)CO)C(=O)c2cc(-c3cncnc3)cnc2O[C@H]1CN(C)C(=O)Nc1ccc2c(c1)OCO2,-52% (inactive)
3,CN1C(=O)c2cc(NC(=O)c3cnccn3)ccc2OC[C@@H]2O[C@H](CC(=O)N[C@@H]3CCN(Cc4ccccc4)C3)CC[C@@H]21,93.2% (inactive)
4,COc1ccc(NC(=O)N(C)C[C@H]2OCCCC[C@H](C)Oc3ccc(NC(=O)Nc4ccc(C(F)(F)F)cc4)cc3C(=O)N([C@@H](C)CO)C[C@@H]2C)cc1,113% (active)
5,C[C@@H]1CN([C@H](C)CO)S(=O)(=O)c2ccc(C3=CCCC3)cc2O[C@H]1CN(C)Cc1ccccc1F,73.8% (inactive)
6,C[C@@H]1CN([C@@H](C)CO)C(=O)c2cc(NC(=O)C3CCCCC3)ccc2O[C@@H](C)CCCCO[C@H]1CN(C)Cc1ccncc1,78% (inactive)
7,Cc1ccc(S(=O)(=O)N2C[C@@H](O)COC[C@@H]3O[C@H](CC(=O)NCc4ccc(Cl)c(Cl)c4)CC[C@H]32)cc1,50.2% (inactive)
8,COCCNC[C@@H]1[C@H](c2ccccc2)[C@H](CO)N1c1nc(C)c(C)s1,5.12% (inactive)
9,CN1c2ccc(-c3ccccc3)cc2[C@@H]2[C@@H](CCN2C(=O)c2ccncc2)[C@@H]1CO,64.5% (inactive)
10,C[C@H](CO)N1C[C@H](C)[C@@H](CN(C)Cc2ccc(-c3ccccc3)cc2)Oc2ccc(NC(=O)CCC(F)(F)F)cc2CC1=O,89.8% (inactive)
11,C[C@@H]1CN([C@@H](C)CO)C(=O)c2cc(NC(=O)Nc3cccc4ccccc34)ccc2O[C@H]1CN(C)Cc1ccc(Oc2ccccc2)cc1,106% (active)
12,CN(C)C(=O)c1ccc(-c2ccc3c(c2)[C@H]2[C@H](CCN2C(=O)c2ccc4c(c2)OCO4)[C@H](CO)N3)cc1,72.2% (inactive)
13,C[C@@H]1CN([C@H](C)CO)S(=O)(=O)c2ccc(C#Cc3ccncc3)cc2O[C@@H]1CN(C)S(=O)(=O)c1ccc(F)cc1,22.2% (inactive)
14,Cc1ccc(-c2ccc([C@H]3[C@H](CO)N4CCCCN(Cc5cncnc5)C[C@@H]34)cc2)cc1,50.8% (inactive)
15,COc1cccc(S(=O)(=O)N2CCCCN3[C@H](CO)[C@H](c4ccc(C#CC5CC5)cc4)[C@H]3C2)c1,102% (active)
16,CCC(=O)N1CCCCN2[C@H](C1)[C@@H](c1ccc(-c3ccc(F)cc3)cc1)[C@@H]2CO,-6.94% (inactive)
17,C[C@@H]1CCCCO[C@H](CN(C)C(=O)Nc2cccc3ccccc23)[C@H](C)CN([C@H](C)CO)C(=O)c2cc(NS(=O)(=O)c3cccs3)ccc2O1,52.6% (inactive)
18,O=C(C[C@@H]1C[C@@H]2c3cc(NC(=O)c4ccc5c(c4)OCO5)ccc3O[C@@H]2[C@@H](CO)O1)NCc1ccc(Cl)cc1,-3.27% (inactive)
19,CCCN(C)C[C@@H]1Oc2cc(C#Cc3ccc(F)cc3)ccc2S(=O)(=O)N([C@H](C)CO)C[C@H]1C,68.9% (inactive)
20,C[C@@H]1CN([C@@H](C)CO)S(=O)(=O)c2ccc(-c3cccc(F)c3)cc2O[C@@H]1CN(C)S(=O)(=O)c1ccccc1,94.1% (inactive)
21,Cc1cccc(-c2ccc([C@@H]3[C@H](CO)N4CCCCN(C(=O)c5ccc6c(c5)OCO6)C[C@@H]34)cc2)c1,66.9% (inactive)
22,OC[C@H]1[C@H](c2ccc(-c3cccc(F)c3)cc2)[C@@H]2CN(Cc3cncnc3)CCCCN12,60.7% (inactive)
23,CC(C)C#Cc1ccc([C@H]2[C@H](CO)N3CCCCN(C(=O)NC(C)C)C[C@@H]23)cc1,-8.04% (inactive)
24,C[C@@H]1CCCCO[C@H](CN(C)S(=O)(=O)c2ccc(Cl)cc2)[C@H](C)CN([C@@H](C)CO)C(=O)c2cc(NS(=O)(=O)c3cccs3)ccc2O1,79.2% (inactive)
25,C[C@@H]1CN([C@@H](C)CO)S(=O)(=O)c2ccc(C#CCC3CCCC3)cc2O[C@H]1CN(C)C(=O)CC1CC1,64.9% (inactive)
26,CC(C)CC#Cc1ccc2c(c1)O[C@H](CN(C)Cc1cccnc1)[C@H](C)CN([C@@H](C)CO)S2(=O)=O,81.2% (inactive)

row,Structure (SMILES),inhibition
1,Cc1cccc(-c2ccc([C@@H]3[C@@H](CO)N4CCCCN(S(=O)(=O)c5cccs5)C[C@H]34)cc2)c1,94.4% (inactive)
2,C[C@@H]1CN([C@H](C)CO)C(=O)c2cc(NC(=O)Nc3ccc(F)cc3)ccc2O[C@@H](C)CCCCO[C@@H]1CN(C)CC1CCCCC1,104% (active)
3,CC(C)CC#Cc1ccc2c(c1)O[C@H](CN(C)C(=O)C1CC1)[C@@H](C)CN([C@@H](C)CO)S2(=O)=O,58.8% (inactive)
4,C[C@H](CO)N1C[C@H](C)[C@H](CN(C)C(=O)C2CCCCC2)Oc2ncc(C#Cc3cccc(F)c3)cc2C1=O,44.3% (inactive)
5,COc1ccc(CN(C)C[C@H]2Oc3ccc(NS(=O)(=O)c4ccc(Cl)cc4)cc3CC(=O)N([C@@H](C)CO)C[C@H]2C)cc1,33.6% (inactive)
6,C[C@@H]1CN([C@@H](C)CO)S(=O)(=O)c2ccc(C#Cc3ccc(F)cc3)cc2O[C@H]1CN(C)C(=O)c1ccccn1,14.4% (inactive)
7,O=C(Nc1ccccc1)N1CCCCN2[C@H](CO)[C@@H](c3ccc(C#Cc4ccccn4)cc3)[C@H]2C1,39.3% (inactive)
8,O=C(c1cccnc1)N1CCCCN2[C@@H](CO)[C@H](c3ccc(C#Cc4ccccc4)cc3)[C@@H]2C1,41.7% (inactive)
9,C/C=C/c1ccc([C@H]2[C@@H](CNC(C)C)N(c3nc(CC)cs3)[C@H]2CO)cc1,89.5% (inactive)
10,CC(=O)NC[C@@H]1[C@@H](c2ccc(-c3ccccc3F)cc2)[C@@H](CO)N1C(=O)C1CC1,14.2% (inactive)
11,COc1ccc(NC(=O)N2CC[C@@H]3[C@@H](CO)N(C)c4ccc(-c5cccc(F)c5)cc4[C@@H]32)cc1,106% (active)
12,CC(C)CC#Cc1ccc2c(c1)O[C@H](CN(C)Cc1ccccc1F)[C@@H](C)CN([C@@H](C)CO)S2(=O)=O,113% (active)
13,COc1ccc(S(=O)(=O)N(C)C[C@H]2OCCCC[C@H](C)Oc3ccc(NS(=O)(=O)c4ccc(F)cc4)cc3C(=O)N([C@@H](C)CO)C[C@@H]2C)cc1,54% (inactive)
14,CCS(=O)(=O)N1CCCCN2[C@@H](CO)[C@@H](c3ccc(-c4ccccc4)cc3)[C@@H]2C1,27.5% (inactive)
15,O=C(c1ccccn1)N1CC[C@@H]2[C@H]1c1cc(-c3ccccc3)ccc1N[C@@H]2CO,110% (active)
16,C[C@@H]1CCCCO[C@H](CN(C)Cc2ccc(Cl)c(Cl)c2)[C@H](C)CN([C@@H](C)CO)C(=O)c2cc(NC(=O)C3CCCCC3)ccc2O1,110% (active)
17,N#Cc1ccc(-c2ccc3c(c2)[C@@H]2[C@@H](CCN2C(=O)Cc2ccncc2)[C@@H](CO)N3)cc1,54.9% (inactive)
18,C[C@H](CO)N1C[C@H](C)[C@H](CN(C)C(=O)Nc2ccc(C(F)(F)F)cc2)OCCCC[C@H](C)Oc2ccc(NC(=O)C3CCCCC3)cc2C1=O,109% (active)
19,C[C@@H]1CN([C@H](C)CO)C(=O)c2cccc(NC(=O)NC3CCCCC3)c2O[C@H]1CN(C)Cc1ccc(C(F)(F)F)cc1,106% (active)
20,Cc1noc(C)c1S(=O)(=O)N(C)C[C@H]1Oc2ccc(N(C)C)cc2CC(=O)N([C@H](C)CO)C[C@@H]1C,-7.54% (inactive)
21,O=C(c1ccncc1)N1CCCCN2[C@H](CO)[C@H](c3ccc(-c4ccccc4)cc3)[C@H]2C1,68.8% (inactive)
22,O=C(c1cccc(F)c1)N1CC[C@@H]2[C@@H](CO)Nc3ccc(C#Cc4cccc(F)c4)cc3[C@@H]21,106% (active)
23,C[C@@H]1CN([C@@H](C)CO)S(=O)(=O)c2ccc(C#CCN(C)C)cc2O[C@H]1CN(C)C(=O)C1CC1,98.9% (active)
24,COc1ccc(S(=O)(=O)Nc2ccc3c(c2)C(=O)N([C@H](C)CO)C[C@H](C)[C@H](CN(C)Cc2ccc(C(F)(F)F)cc2)O3)cc1,85.4% (inactive)
25,O=C(C1CCCC1)N1CCCCN2[C@@H](CO)[C@H](c3ccc(-c4cccc(F)c4)cc3)[C@@H]2C1,78.2% (inactive)
26,CN1C(=O)c2cc(NC(=O)Nc3ccccc3F)ccc2OC[C@H]2O[C@H](CC(=O)NCc3ccc(-c4ccccc4)cc3)CC[C@H]21,104% (active)

row,Structure (SMILES),inhibition
1,COc1ccccc1C#Cc1ccc([C@@H]2[C@H](CO)N3CCCCN(C(=O)C4CC4)C[C@@H]23)cc1,64.4% (inactive)
2,OC[C@@H]1[C@H](c2ccc(C#CC3CC3)cc2)[C@@H]2CN(CCC(F)(F)F)CCCCN12,78.6% (inactive)
3,Cc1cccc(-c2ccc([C@H]3[C@@H](CO)N4CCCCN(Cc5cncnc5)C[C@H]34)cc2)c1,48.1% (inactive)
4,CC(C)(O)C#Cc1ccc([C@@H]2[C@H](CO)N3CCCCN(C(=O)c4cccc(F)c4)C[C@@H]23)cc1,-0.041% (inactive)
5,C[C@@H]1CN([C@H](C)CO)C(=O)c2cc(C#Cc3ccccn3)cnc2O[C@H]1CN(C)Cc1ccccc1,76.7% (inactive)
6,CC(C)NC(=O)N(C)C[C@H]1OCc2cn(nn2)CCCC(=O)N([C@@H](C)CO)C[C@H]1C,-10.9% (inactive)
7,C[C@@H]1CN([C@@H](C)CO)S(=O)(=O)c2ccc(C#Cc3ccc(F)cc3)cc2O[C@H]1CN(C)C(=O)NC1CCCC1,81.2% (inactive)
8,C[C@H]1CCCCO[C@H](CN(C)Cc2ccccc2)[C@@H](C)CN([C@@H](C)CO)C(=O)c2cc(NC(=O)c3ccccc3)ccc2O1,68.2% (inactive)
9,C[C@H](CO)N1C[C@H](C)[C@H](CN(C)S(=O)(=O)c2cccc(F)c2)Oc2ncc(/C=C/c3ccccc3)cc2C1=O,46.4% (inactive)
10,C[C@@H]1CCCCO[C@H](CN(C)Cc2ccccc2)[C@@H](C)CN([C@@H](C)CO)C(=O)c2cc(NC(=O)Nc3ccc(F)cc3)ccc2O1,103% (active)
11,C[C@H](CO)N1C[C@H](C)[C@H](CN(C)Cc2ccncc2)Oc2cc(-c3ccncc3)ccc2S1(=O)=O,90.6% (inactive)
12,CC(=O)N(C)C[C@H]1Oc2cc(C#CCN(C)C)ccc2S(=O)(=O)N([C@@H](C)CO)C[C@@H]1C,91.3% (inactive)
13,O=C(NCC1CCCCC1)[C@H]1[C@H](CO)[C@H]2Cn3c(cccc3=O)[C@H]2N1C(=O)CC1CC1,30.6% (inactive)
14,COc1ccc(NC(=O)Nc2ccc3c(c2)C(=O)N([C@H](C)CO)C[C@H](C)[C@H](CN(C)S(=O)(=O)c2ccc(Cl)cc2)OCCCC[C@H](C)O3)cc1,107% (active)
15,O=S(=O)(c1ccccc1)N1CC[C@@H]2[C@@H](CO)Nc3ccc(-c4ccccc4F)cc3[C@@H]21,98.3% (active)
16,CN(C)CC#Cc1ccc([C@H]2[C@H]3CN(S(=O)(=O)c4ccccc4F)CCCCN3[C@H]2CO)cc1,8.03% (inactive)
17,C[C@@H]1CN([C@H](C)CO)C(=O)c2cc(NS(=O)(=O)c3cccs3)ccc2O[C@@H](C)CCCCO[C@@H]1CN(C)S(=O)(=O)c1ccc(Cl)cc1,63.6% (inactive)
18,Cc1ccc(S(=O)(=O)Nc2ccc3c(c2)C(=O)N([C@H](C)CO)C[C@H](C)[C@H](CN(C)C(=O)Nc2ccc(F)cc2)OCCCC[C@H](C)O3)cc1,71.2% (inactive)
19,C[C@@H]1CCCCO[C@H](CN(C)S(=O)(=O)c2cccs2)[C@H](C)CN([C@H](C)CO)C(=O)c2cc(NS(=O)(=O)c3ccc(F)cc3)ccc2O1,62.8% (inactive)
20,C[C@@H]1CN([C@H](C)CO)C(=O)c2cc(NS(=O)(=O)c3ccc(Cl)cc3)ccc2O[C@@H](C)CCCCO[C@H]1CN(C)Cc1ccccc1,94.6% (inactive)
21,C[C@H](CO)N1C[C@H](C)[C@@H](CN(C)S(=O)(=O)c2ccccc2)Oc2ncc(C#Cc3ccccc3F)cc2C1=O,93% (inactive)
22,Cc1ccccc1S(=O)(=O)N1CC[C@H]2[C@H](CO)Nc3ccc(-c4cccc(F)c4)cc3[C@H]21,93.1% (inactive)
23,C[C@H](O)C#Cc1ccc([C@@H]2[C@H]3CN(S(=O)(=O)c4ccccc4)CCCCN3[C@H]2CO)cc1,-19.2% (inactive)
24,CCCN(C)C[C@H]1Oc2cc(C#CC3CCCC3)ccc2S(=O)(=O)N([C@H](C)CO)C[C@@H]1C,68.9% (inactive)
25,C[C@@H]1CCCCO[C@@H](CN(C)Cc2ccc3c(c2)OCO3)[C@@H](C)CN([C@@H](C)CO)C(=O)c2cc(NC(=O)Nc3ccccc3)ccc2O1,84.4% (inactive)
26,CCC(=O)N1CC[C@@H]2[C@@H](CO)N(C)c3ccc(-c4ccc(F)cc4)cc3[C@@H]21,79.1% (inactive)

# Source: PubChem BioAssay AID651740 (Broad Institute, 2012)
